Source: PubChem
In the library only some 3.1% were active in any assay of this set; here they are far more common.
PAX8 reporter: inhibitors of PAX8-driven TPO luciferase reporter, primary screen, RMG-I cells, single concentration; SteadyGlo, 24 h; actives 1.2% (n = 360,000); inhibition, % at 12.6 µM;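 active = mean replicate inhibition at least 60% with every replicate also reaching 60%; inconclusive = only one of the two criteria is met; inactive = mean below 60% and not all replicates reaching 60%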;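 also: luciferase light reporting Pax8 driven TPO promoter activity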
EWS-Fli inh: EWS/Fli-driven NR0B1 reporter inhibitors, primary screen, A673 cells, NR0B1 luciferase, luminescence, MLPCN library; viability-normalised; AID 651661, 2012; inhibition, % at 12.6 µM; actives 0.67% (n = 350,000);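 active = mean inhibition of at least 50% after viability correction, with every replicate also passing that limit; inconclusive = mean reaches 50% but only one of two replicates passes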;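 also: firefly luciferase signal divided by Alamar Blue viability fluorescence both relative to DMSO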
PGC1a acetyl inh: inhibitors of PGC1a acetylation signal, primary screen, cell-based, U2OS, AlphaScreen, inhibitor mode | AID 651687, 2012 | inhibition, % at 15.6 µM | AlphaScreen anti-acetyl-lysine; with virally co-expressed GCN5 acetyltransferase | actives 0.17% (n = 350,000);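 active = every replicate shows inhibition of at least 40%; inconclusive = mean inhibition at least 40% but some replicate below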
FGF22 binding: binders of human FGF22 protein, primary screen, FGF22 synaptogenesis inhibitor project, biophysical, thermal shift, single point; recombinant FGF22 thermal shift, SYPRO orange fluorescence; percent of sucrose octasulfate shift, DMSO zero; Fibroblast growth factor 22 (Homo sapiens), Q9HCT0; activity (Tm shift, normalised), % at 9.99 µM; actives 1.5% (n = 340,000);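 active = mean Tm shift, scaled 0 neutral to 100 positive control, at about 1.3% or above, every replicate too, limit read from the data; inconclusive = no clear call, values can overlap the other calls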
Target sequence (Q9HCT0 whole entry, looked up): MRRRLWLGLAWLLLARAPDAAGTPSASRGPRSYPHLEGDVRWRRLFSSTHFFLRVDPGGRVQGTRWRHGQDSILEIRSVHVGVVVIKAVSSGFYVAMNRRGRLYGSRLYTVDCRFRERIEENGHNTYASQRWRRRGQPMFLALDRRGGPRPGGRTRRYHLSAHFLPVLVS
HIV Env fusion: inhibitors of HIV-1 Env-driven cell-cell fusion, primary screen, HeLa-JRFL effector, CEM21 target cells, luciferase; inhibition, % at 12.3 µM; actives 1.1% (n = 360,000);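 active = mean replicate inhibition score of at least 50 and every replicate individually at or above 50; inconclusive = only one of the two criteria met; inactive = mean below 50 and not all replicates reaching 50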
FN deposit inh: inhibitors of fibronectin matrix deposition, primary screen, AH1F cells, Alexa488-fibronectin fluorescence, plate reader | inhibition, % at 12.6 µM | AID 743247, 2014 | AH1F fibroblasts, overnight | actives 0.086% (n = 350,000);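 active = mean inhibition across replicates of 30% or more, regardless of how many single replicates reach that level; inconclusive = mean under 30% yet at least half of replicates reach 30%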
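Schedule: 1 h cell adhesion before compound, then overnight fibronectin incubation; test system: AH1F fibroblast monolayer depositing Alexa488-labelled fibronectin into matrix; quantity: 10000 AH1F cells per well; probe or stimulus: fluorescent fibronectin at 24 nM final; signal: fluorescence, ex 485 nm, em 525 nm; evaluation: percent inhibition as loss of matrix-bound fibronectin fluorescence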
Each line names hits and unclear results; the compound was inactive in the other large screens.

O=S(=O)(c1cccc(F)c1)N1CC[C@H]2[C@H](CO)Nc3ccc(-c4cccc(F)c4)cc3[C@H]21	FN deposit inh 35.5 (no result: HIV Env fusion)
COc1ccc(OCC(=O)Nc2ccccc2N2CCN(C)CC2)cc1	none (no result: PGC1a acetyl inh)
Cc1cc(C(=O)Nc2ccc3c(c2)C(=O)N(C)[C@H]2CC[C@@H](CC(=O)NCc4ccc(-c5ccccc5)cc4)O[C@H]2CO3)no1	PAX8 reporter 91 (no result: PGC1a acetyl inh)
CNC(=O)C[C@@H]1CC[C@@H]2[C@H](COC[C@@H](O)CN2Cc2ccc(Cl)c(Cl)c2)O1	none
C/C=C/c1ccc2c(c1)[C@H]1[C@H](CCN1C(=O)COC)[C@@H](CO)N2	none (no result: PAX8 reporter, EWS-Fli inh, PGC1a acetyl inh, FGF22 binding, HIV Env fusion)
O=C(Nc1ccc(Cl)cc1)Nc1csc([N+](=O)[O-])c1	PAX8 reporter 72.3
COc1ccc(C(=O)NC2CCCCC2)cc1S(=O)(=O)N1CCCC1	none (no result: PAX8 reporter, EWS-Fli inh, FGF22 binding)
COc1ccc(C#Cc2cnc3c(c2)C(=O)N([C@@H](C)CO)C[C@H](C)[C@@H](CN(C)C(=O)CN(C)C)O3)cc1	none (no result: PAX8 reporter)
COCC(=O)Nc1ccc2c(c1)[C@H]1C[C@@H](CC(=O)NCc3ccccc3)O[C@H](CO)[C@H]1O2	none
CN(C)c1ccc(-c2nc3ccccc3c(=O)[nH]2)cc1	PAX8 reporter 80.7, EWS-Fli inh 62.0
Cc1cccc(N(CC(O)CON=C2c3ccccc3-c3ccccc32)S(C)(=O)=O)c1 (stereo unspecified)	HIV Env fusion 64.7 (no result: PAX8 reporter, EWS-Fli inh, FGF22 binding)
O=C(/C=C/c1cccc([N+](=O)[O-])c1)n1cnc2ccccc21	EWS-Fli inh 65.3
COc1cccc(-c2ccc3c(c2)[C@H]2[C@H](CCN2S(=O)(=O)c2ccccc2F)[C@@H](CO)N3)c1	PAX8 reporter 101.0 (no result: HIV Env fusion)
Cc1noc(C)c1NC(=O)Nc1ccc2c(c1)CC(=O)N([C@@H](C)CO)C[C@@H](C)[C@@H](CN(C)CC1CC1)O2	none
COc1ccccc1N(C(C)=O)C1=C(Cl)C(=O)c2ccccc2C1=O	PAX8 reporter 116.9, EWS-Fli inh 56.0, FN deposit inh 42.2
C[C@H]1CCCCO[C@@H](CN(C)Cc2ccc(C(=O)O)cc2)[C@@H](C)CN([C@@H](C)CO)C(=O)c2cc(NC(=O)Cc3ccccc3)ccc2O1	none (no result: FN deposit inh)
COc1ccc2c(c1)OC[C@H]1[C@H]2N2C(=O)CN(Cc3ccc(F)cc3)C(=O)[C@@]2(C)[C@H]1c1ccccc1	none
CCc1c(C)nc(SCC(=O)N2CCN(c3ccccc3)CC2)[nH]c1=O	FGF22 binding 44
O=C(Nc1cccc(Cl)c1)N[C@H]1CC[C@@H](CCNC(=O)C2CCCC2)O[C@H]1CO	none
Cn1c(=O)c2cc(NC(=O)NCc3ccc(Cl)cc3Cl)ccc2n1Cc1ccc(F)cc1	FGF22 binding 44.8
C[C@H]1CN([C@@H](C)CO)C(=O)Cc2cc(NS(=O)(=O)c3cccs3)ccc2O[C@H]1CN(C)Cc1ccc2c(c1)OCO2	none (no result: FN deposit inh)
O=C1C2C3C=CC(C4CC34)C2C(=O)N1/N=C/c1ccc([N+](=O)[O-])s1 (stereo unspecified)	none (no result: PGC1a acetyl inh)
O=[N+]([O-])c1c(Nc2ccc(O)cc2)cc(N2CCOCC2)c2nonc12	FGF22 binding 44 (no result: PGC1a acetyl inh)
O=C(C[C@@H]1CC[C@@H]2[C@H](COC[C@H](O)CN2Cc2cccc(-c3ccncc3)c2)O1)N1CCN(c2ccccc2)CC1	none (no result: HIV Env fusion)
O=C(C[C@H]1CC[C@@H](NS(=O)(=O)c2ccccc2)[C@H](CO)O1)NCc1ccccc1F	none (no result: FN deposit inh)
COc1ccc(O)c(/C=N/Nc2nc(Nc3ccccc3)nc(-n3nc(C)cc3C)n2)c1	none (no result: PAX8 reporter, EWS-Fli inh, FGF22 binding, HIV Env fusion, FN deposit inh)
CCOC(=O)/C=C/C(=O)Nc1cc(S(=O)(=O)Nc2ccc(OC)cc2)ccc1N1CCOCC1	PAX8 reporter 98.2 (no result: PGC1a acetyl inh)
COc1cccc(Nc2nc(C(N)CCc3ccccc3)cs2)n1 (stereo unspecified)	HIV Env fusion 70
CN(C)c1ccc(CNC(=O)C2(C)Cc3c(-c4ccc5c(c4)OCO5)ccnc3O2)cc1 (stereo unspecified)	EWS-Fli inh 59 (no result: PGC1a acetyl inh)
COc1ccc(Br)cc1/C=C/C(=O)NCC(=O)O	FGF22 binding 43.5
O=C(C[C@@H]1C=C[C@H](NC(=O)C2CCOCC2)[C@H](CO)O1)NCc1ccccc1Cl	none (no result: PAX8 reporter, FGF22 binding, HIV Env fusion, FN deposit inh)
CC(=O)c1ccc(NC(=O)c2ccc([N+](=O)[O-])o2)cc1	none
CCCCN(C(C)=O)c1ccc2c(c1)C1CC2CCN1C(=O)OCc1ccccc1 (stereo unspecified)	HIV Env fusion 62.9
Cc1ccc(C)c(N2CCN(c3ncccc3[N+](=O)[O-])CC2)c1	PAX8 reporter 61.5
CO[C@@H]1CN(C)C(=O)c2cc(NC(=O)NC(C)C)ccc2OC[C@@H](C)N(Cc2ccccc2)C[C@@H]1C	none
CCC(=O)N1CCCc2cc(S(=O)(=O)N3CCN(c4ccccc4F)CC3)ccc21	HIV Env fusion 40.9 (no result: PGC1a acetyl inh)
Cc1ccc(S(=O)(=O)NCC[C@H]2CC[C@@H](NC(=O)CC3CC3)[C@@H](CO)O2)cc1	none
C[C@@H]1CN([C@H](C)CO)C(=O)c2cc(C#CCN(C)C)cnc2O[C@@H]1CN(C)C(=O)c1ccc(F)cc1	none (no result: PAX8 reporter, FN deposit inh)
COc1ccc2c3c([nH]c2c1)[C@@H](CO)N(C(=O)C1CC1)CC31CN(Cc2nccs2)C1	PAX8 reporter 86 (no result: PGC1a acetyl inh, HIV Env fusion, FN deposit inh)
O=C(NN=Cc1c(O)ccc2ccccc12)c1ccncc1	PAX8 reporter 95.3
CCCNC(=O)N1C[C@H]2[C@@H](c3ccccc31)[C@@H](CO)N2C(=O)Cc1ccccn1	none (no result: HIV Env fusion, FN deposit inh)
CCOc1ccc(C(=O)C2CCN(CC(=O)Nc3ccccc3N3CCOCC3)CC2)cc1	HIV Env fusion 69.7 (no result: PAX8 reporter, EWS-Fli inh, FGF22 binding, FN deposit inh)
O=C1CCCC2=C1C(c1ccccc1)C1C(=O)c3ccccc3C1=N2 (stereo unspecified)	none (no result: EWS-Fli inh, PGC1a acetyl inh, FGF22 binding)
COc1ccc(/C=C/c2cc(-c3ccc(C)cc3)o[n+]2C)cc1	HIV Env fusion 134.2 (no result: PAX8 reporter, EWS-Fli inh, FGF22 binding)
CCC(=O)N1C[C@H](C)[C@H](OC)CN(C)C(=O)c2cc(NC(=O)c3ccc(F)cc3)ccc2OC[C@H]1C	none
CC(=O)Nc1ccc2c3c(cccc13)C(=O)N(c1ccccc1)C2=O	none (no result: PGC1a acetyl inh)
CC(C)N(Cc1nc(-c2ccccc2)no1)C(=O)C(Cl)(Cl)Cl	FGF22 binding 43.0 (no result: PGC1a acetyl inh)
CCN(CC)S(=O)(=O)c1cccc(NC(=O)Nc2cccc(C(F)(F)F)c2)c1	PAX8 reporter 102.0, HIV Env fusion 118.5 (no result: EWS-Fli inh, FGF22 binding)
CCC(=O)N(C)C[C@@H]1Oc2ncc(C#CCc3ccccc3)cc2C(=O)N([C@H](C)CO)C[C@@H]1C	PGC1a acetyl inh 100.6 (no result: PAX8 reporter, FN deposit inh)
O=C(CSc1nnc(Cc2cccs2)n1Cc1ccco1)Nc1ccc(Cl)cc1Cl	HIV Env fusion 59 (no result: PAX8 reporter, EWS-Fli inh, FGF22 binding)
COc1ccc(C(C)(O)c2nc(-c3ccncc3)cs2)cc1 (stereo unspecified)	EWS-Fli inh 58.9
N#CCC(=O)N/N=C/c1ccc(OCc2ccccc2)cc1	FGF22 binding 43
C[C@H]1CCCCO[C@@H](CN(C)C(=O)Nc2ccc3c(c2)OCO3)[C@@H](C)CN([C@@H](C)CO)C(=O)c2cc(NC(=O)c3ccncc3)ccc2O1	none (no result: PAX8 reporter)
